Only some compounds are listed: those with a hit (about 1.8% of all), similar ones and a draw of the others.
Fh CTSL1 inh: Fasciola hepatica cathepsin L1 inhibitors, primary screen, counter-screen for PFM18AAP inhibitor project, biochemical, QFRET, fluorogenic peptide substrate. recombinant F. hepatica cathepsin L1, Z-Leu-Arg-MCA fluorescence. AID 1906, 2009. inhibition, % at 5.96 µM. 300,000 tested, 0.49% active;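 active means inhibition above the mean of all tested compounds plus 3 SD, set per screening campaign, cut at about 17% in these data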;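 further: 0% = plate median of test compound wells and 100% = 1 µM Z-Phe-Ala-diazomethylketone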
Apaf1 inhib: inhibitors of human Apaf-1 apoptosome, primary screen, biochemical, DEVD-Rh110 fluorescence, uHTS. Apoptotic protease-activating factor 1 (Homo sapiens), O14727. reconstituted apoptosome caspase-3 activity. inhibition, % at 20 µM. 330,000 tested, 0.71% active; active means inhibition of at least 40% at 20 µM;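 further: plate controls were DMSO wells for no effect and DEVD-CHO caspase inhibitor wells for full effect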
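Material: reconstituted apoptosome with Apaf-1, cytochrome c, caspase-9, procaspase-3, dATP / Buffer or medium: pH 7.5 Hepes buffer with CHAPS, BSA, DTT / Also added: cytochrome c with DEVD-Rh110 / Schedule: compound with Apaf-1, dATP, procaspase-3 30 min, then 50 min reaction, room temperature / Technique: rhodamine 110 fluorescence at Ex 480/Em 540 nm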
PAD4 inh: human PAD4 inhibitors, primary screen, biochemical, fluorescence polarization, 1536-well format | inhibition, % at 6.36 µM | AID 485272, 2010 | recombinant PAD4, RCA probe fluorescence polarization | Protein-arginine deiminase type-4 (Homo sapiens), Q9UM07 | 330,000 tested, 0.41% active;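 active means percent inhibition above a cutoff equal to the mean of all tested compounds plus 3 SD, cut at about 15% in these data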;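 further: 0% = PAD4 with RCA probe and DMSO and 100% = probe without PAD4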
TDP2 inh: human TDP2 enzyme inhibitors, primary screen, biochemical, epi absorbance, recombinant enzyme. T5PNP hydrolysis, p-nitrophenol absorbance 415 nm. inhibition, % at 12.8 µM. 370,000 tested, 0.34% active;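 active means inhibition above the mean of all tested compounds plus 3 SD, set per campaign, cut at about 25% in these data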;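 further: 0% = DMSO with enzyme and 100% = buffer with substrate but no TDP2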
Target sequence (O95551 whole entry, looked up): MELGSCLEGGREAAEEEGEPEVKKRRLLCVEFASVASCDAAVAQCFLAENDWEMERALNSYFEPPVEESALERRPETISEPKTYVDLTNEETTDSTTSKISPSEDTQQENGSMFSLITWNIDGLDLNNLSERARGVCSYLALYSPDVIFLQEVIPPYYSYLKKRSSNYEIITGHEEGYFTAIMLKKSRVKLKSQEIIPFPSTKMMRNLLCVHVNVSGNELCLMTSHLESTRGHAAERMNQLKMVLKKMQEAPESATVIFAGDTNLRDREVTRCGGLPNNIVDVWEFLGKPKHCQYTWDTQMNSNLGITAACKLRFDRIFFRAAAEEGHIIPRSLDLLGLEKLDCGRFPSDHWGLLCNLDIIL
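Assay system: recombinant human TDP2 / Reagent: T5PNP substrate at 5 mM, a TopII-DNA adduct mimic / Measured by: epi absorbance from released p-nitrophenol / Evaluation: % inhibition relative to enzyme-containing and enzyme-free wells / Control set: enzyme-free and DMSO wells / Replicates: each compound tested once, singlicate / Schedule: enzyme reaction with compound for 2 h at 37 °C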
GSTO1 counter: inhibitors of recombinant GSTO1, primary screen, counter-screen for RBBP9 inhibitor project, biochemical, fluorescence polarization; inhibition, % at 5.96 µM; activity-based probe fluorescence polarization; 300,000 tested, 1.1% active; AID 1974, 2009;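 active means inhibition above the campaign mean inhibition plus 3 SD, cut at about 35% in these data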;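 further: 0% = GSTO1-1 with DMSO and 100% = wells lacking GSTO1-1 enzyme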
Target sequence (P78417 whole entry, looked up): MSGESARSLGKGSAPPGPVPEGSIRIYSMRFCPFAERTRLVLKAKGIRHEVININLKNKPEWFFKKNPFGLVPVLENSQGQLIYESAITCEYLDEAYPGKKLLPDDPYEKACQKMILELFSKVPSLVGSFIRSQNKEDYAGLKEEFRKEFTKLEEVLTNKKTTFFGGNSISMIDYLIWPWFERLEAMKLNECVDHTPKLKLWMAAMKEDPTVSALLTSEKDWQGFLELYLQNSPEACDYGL
Apaf-1 inh conf: Apaf-1 inhibitors, single-dose retest, confirmation, biochemical, fluorescence, DEVD-Rh110, 20 µM; shares compounds with Apaf1 inhib; inhibition, % at 20 µM; AID 504614, 2011; reconstituted apoptosome, caspase-3 DEVD-Rh110 fluorescence; 1,800 tested, 25% active;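 active means mean inhibition of at least 40% at 20 µM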;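 further: plate controls were DMSO wells for no effect and DEVD-CHO caspase inhibitor control wells for full effect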
Rh110 interf inh: Rh110 fluorescence interference by putative Apaf-1 inhibitors, confirmation, artefact control for Apaf-1 inhibitor project, biochemical, 20 µM. shares compounds with Apaf1 inhib. quenched caspase reaction. activation (fluorescence interference), % at 20 µM. 1,800 tested, under 10 active;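 active means signal rise of 40% or more at 20 µM, treated as a fluorescence artifact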
Apaf1 inh interf: fluorescence interference of Apaf-1 inhibitor hits, dose response, artefact control for Apaf-1 inhibitor project | shares compounds with Apaf1 inhib | fluorescence interference counterscreen, Apaf-1 assay format | IC50, µM | 460 tested, under 10 active; call rule not given here
An asterisk follows results filed as active; / = no result given.

SMILES	Fh CTSL1 inh	Apaf1 inhib	PAD4 inh	TDP2 inh	GSTO1 counter	Apaf-1 inh conf	Rh110 interf inh	others
COc1ccc(CCNC(=O)C(=O)NCC2CCCN2S(=O)(=O)c2ccc(OC)cc2)cc1 (stereo not given)	8	61*	1	13	2	12	11
CCOC(=O)N/N=C/c1ccccc1F	3	-8	3	-3	-2	/	/
CCN1CCN(CCc2nc3cc(NC(=O)COc4ccccc4)ccc3n2C)CC1	-2	51*	-3	-16	2	26	4
COc1ccc(N/C(=C\C(=O)c2ccccc2)c2ccccc2)cc1OC	/	/	/	4	/	/	/
CCC(C)Sc1ccc(-c2nc3ccc(C)cn3c2NC2CCCCC2)cc1 (stereo not given)	-3	41*	-2	/	4	8	7
CCc1ccc(NC(=O)[C@H](Cc2c[nH]c3ccccc23)NC(=O)[C@@H]2Cc3ccccc3CN2)cc1	0	41*	-2	9	4	18	1
COc1ccc(CCNC(=O)c2ccccc2C(=O)NCCc2ccc(OC)cc2)cc1	-7	-2	0	-8	11	/	/
CN=C(Nc1cc(C)nn1CCC#N)c1ccccc1	0	2	-2	8	0	/	/
COc1ccc(S[C@]2(C(=O)N(C)C)CC(=O)N(c3ccc(C#N)cc3)[C@@H]2c2ccc(OC)cc2)cc1	/	/	/	-12	/	/	/
Cc1ccc(C)c(NC(=S)/C(=C(\[O-])c2ccc(Cl)s2)[n+]2ccccc2)c1	2	13	-3	-6	4	/	/
Cn1c2ccccc2c2ccc3c(c21)C(=O)C=CC3=O	/	/	/	-4	/	/	/
Cc1nn(Cc2ccccc2)c2c1C(c1ccco1)C(C#N)=C(N)O2 (stereo not given)	1	2	0	9	10	/	/
C[C@H](O)[C@@H]1C(=O)N2CCc3c([nH]c4c(-c5ccccc5)cccc34)[C@@H]2C[C@@H]1N(C)C(=O)/C=C/c1ccccc1	/	/	/	6	/	/	/
N#Cc1ccc(Cn2nnc(-c3ccc(N4CCOCC4)cc3)n2)cc1	/	/	/	-2	/	/	/
COC(=O)C1=C(C)N(Cc2cccc(C(F)(F)F)c2)C(=NCc2ccc3c(c2)OCO3)NC1c1ccc(Cl)cc1 (stereo not given)	/	/	/	-10	/	/	/
Fc1ccc2nc(-c3ccc(CN4CCC(c5nc6ccccc6[nH]5)CC4)cc3)c(-c3ccccc3)nc2c1	/	/	/	10	/	/	/
Cc1cc(O)c2c(c1O)C(=O)[C@]13C(=C2O)C(=O)[C@@H]2[C@@H](O)[C@H]1[C@@H]1[C@H](O)[C@H]3C(=O)C3=C(O)c4c(O)cc(C)c(O)c4C(=O)[C@]312	/	69*	-24	/	/	59*	7	Apaf1 inh interf=>100
C#CCOCCOCCOCCNc1nc(N2CCN(C(=O)[C@H](CCCCN)n3cc([C@@H](N)[C@H](C)CC)nn3)CC2)nc(N2CCN(C(=O)[C@H](CCCCN)n3cc([C@@H](N)CC(N)=O)nn3)CC2)n1	/	44*	0	1	/	0	-3
O=C(/C=C/c1ccc(O)cc1)c1ccccc1	-9	3	-2	10	-1	/	/
CC[C@@H](CCCc1ccccc1OC)CCS(=O)(=O)C(C)(C)C	/	/	/	15	/	/	/
O=C(Nc1ccc(F)cc1)OCc1cn(Cc2ccccc2Cl)nn1	/	/	/	7	/	/	/
COc1ccc(CN2CCN(C(c3ccc(F)cc3)c3ccc(F)cc3)CC2)c(OC)c1OC	3	48*	-3	0	5	7	-9
CC(=O)N=Cc1c(C)c(C#N)c(=O)n(C)c1O	0	44*	-7	21	19	-2	-1
CNc1nc(N)c([N+](=O)[O-])c(Nc2cccc(Br)c2)n1	/	/	/	8	/	/	/
CCCCCCSc1ccc(-c2nc3cnccn3c2NCCCC)cc1	/	56*	-5	-9	/	30	23
SMILES	Fh CTSL1 inh	Apaf1 inhib	PAD4 inh	TDP2 inh	GSTO1 counter	Apaf-1 inh conf	Rh110 interf inh	others
CC(C)COc1ccc(-c2csc(N3CCC(C(N)=O)CC3)n2)cc1	/	/	/	-7	/	/	/
COc1ccc2c(c1)c1ccc3c(c1n2C)C(=O)C=CC3=O	/	71*	/	10	/	57*	5	Apaf1 inh interf=>100
COc1ccc(CC(=O)N(Cc2ccccc2)c2ccc(C)cc2)cc1S(=O)(=O)N1CCOCC1	3	43*	-4	-1	-5	43*	6	Apaf1 inh interf=>100
C#CCOCCOCCOCCNc1nc(N2CCN(C(=O)[C@H](Cc3ccc(O)cc3)n3cc([C@@H](N)C(C)CC)nn3)CC2)nc(N2CCN(C(=O)[C@H](Cc3cc4ccccc4[nH]3)n3cc([C@@H](N)C(C)CC)nn3)CC2)n1 (stereo not given in full)	5	33	-2	/	0	/	/
CCCCc1cc(=O)oc2cc(OCC(=O)N3CCOCC3)ccc12	-3	-4	-2	1	-4	/	/
C=C(C)Cc1c(C)c(C#N)c2[nH]c3ccccc3n2c1=O	4	62*	4	3	-50	45*	5	Apaf1 inh interf=>100
CC(=O)c1cccc(NC(=O)CSc2ccc(-c3ccco3)nn2)c1	4	45*	-1	18	10	7	6
CCN(CC)CCOC(=O)c1ccc(N/C=C(/C#N)c2nc(-c3cc4ccccc4oc3=O)cs2)cc1	/	54*	/	-6	/	61*	9	Apaf1 inh interf=>100
COc1ccc(-c2c(Cc3ccccc3)nc(NC(=O)c3ccccc3)n2C)cc1	/	/	/	7	/	/	/
N#Cc1ccc(C(=O)Oc2coc(CSc3ncccn3)cc2=O)cc1	/	/	/	-5	/	/	/
Cn1c(NC(=O)c2ccccc2)nc(Cc2ccccc2)c1Cc1ccccc1	/	/	/	-7	/	/	/
CCCCNc1c(-c2ccc(OC)c(SC(C)CC)c2)nc2cc(C)ccn12 (stereo not given)	/	49*	-2	-6	/	18	9
CC(C(=O)NC(=O)NC1CCCCC1)N(C)CC(=O)Nc1ccc(F)c(F)c1F (stereo not given)	3	46*	1	-1	-4	13	7
CC1CCN(C2=C(NS(=O)(=O)c3ccc(Br)cc3)C(=O)c3ccccc3C2=O)CC1	-4	54*	-9	8	32	26	-3

Assay outcomes (PubChem BioAssay)
